Wee1 stabilizer – inhibitors of human Wee1 degradation; HeLa Luc-Wee1K328M stability, luciferase luminescence; 100% = proteasome inhibitor MG132 effect; reporter increase, % at 5 µM; 220,000 compounds, 1.2% hits; P30291;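 active = activation above the mean of all tested compounds plus 3 SD, set per screening run, cut at about 8.8% in these data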;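 also: cells exposed to compound for 20 h before luminescence read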
Target sequence (P30291 whole entry K328M): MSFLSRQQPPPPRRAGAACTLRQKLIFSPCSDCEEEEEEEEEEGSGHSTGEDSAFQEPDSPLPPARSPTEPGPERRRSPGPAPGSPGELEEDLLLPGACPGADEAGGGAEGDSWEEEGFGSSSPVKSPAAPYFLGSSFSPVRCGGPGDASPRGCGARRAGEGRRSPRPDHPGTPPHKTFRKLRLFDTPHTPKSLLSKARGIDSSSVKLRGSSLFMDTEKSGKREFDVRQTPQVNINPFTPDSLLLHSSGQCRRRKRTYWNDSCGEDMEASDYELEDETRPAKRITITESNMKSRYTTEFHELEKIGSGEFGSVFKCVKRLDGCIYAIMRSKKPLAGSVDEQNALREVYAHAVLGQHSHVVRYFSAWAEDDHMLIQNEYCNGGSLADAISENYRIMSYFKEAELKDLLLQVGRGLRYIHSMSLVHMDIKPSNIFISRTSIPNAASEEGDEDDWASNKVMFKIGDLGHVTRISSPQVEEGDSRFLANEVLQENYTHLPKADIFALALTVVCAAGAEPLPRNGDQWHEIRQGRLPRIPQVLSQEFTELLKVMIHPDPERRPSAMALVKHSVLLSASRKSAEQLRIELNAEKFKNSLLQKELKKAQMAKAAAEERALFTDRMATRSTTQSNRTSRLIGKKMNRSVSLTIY
zVAD death inh – L929 zVAD cell death inhibition; L929 zVAD necroptosis rescue, ATP luminescence, 24 h; with zVAD 60 µM; 220,000 compounds, 0.38% hits; viability rescue, % at 10 µM;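 active = activation, scaled between plate controls, above about 75%, limit read from the data; inactive = activation under that limit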
RBBP9 inh – human RBBP9 hydrolase inhibition; inhibition, % at 7.94 µM; O75884; 220,000 compounds, 0.2% hits; AID 1515; recombinant RBBP9, FP-Rh probe fluorescence polarization;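 active = inhibition above the campaign mean of all tested compounds plus 3 SD, cut at about 14% in these data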
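System: RBBP9 protein | Quantity: 2.5 µM RBBP9 dispensing solution, before mixing | Reagent: FP-Rh probe, 375 nM dispensing solution | Timing: Enzyme-compound preincubation 30 min, then probe labeling 45 min, 25 °C | Measured by: Fluorescence polarization | Read-out: % inhibition | Replication: One well per compound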
M18AAP inhibitor – blocks P. falciparum M18 aspartyl aminopeptidase; recombinant PfM18AAP, H-Glu-NHMec fluorogenic cleavage; inhibition, % at 7.35 µM; 290,000 compounds, 1.2% hits; AID 1822;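 active = inhibition above the campaign mean inhibition over all tested compounds plus 3 SD, cut at about 28% in these data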
TNF death inh – inhibitors of TNF-alpha induced necroptosis in Jurkat FADD-/- cells; Jurkat FADD-/- TNF necroptosis rescue, ATP luminescence, 24 h; 0 = TNF only, 100 = no-TNF cells; 220,000 compounds, 0.068% hits; activation (protection from cell death), % at 10 µM;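 active = activation, meaning protection from cell death, of at least 50% relative to plate controls; inactive = activation below 50%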;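 also: necroptosis triggered by 40 ng/mL TNF-alpha added together with compound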
p97 ATPase inh – blocks human p97 ATPase activity. 220,000 compounds, 0.42% hits. inhibition, % at 8 µM. recombinant p97 ATPase, Kinase-Glo ATP luminescence, 3 h. AID 1481; in the data active = inhibition above about 15%
Each line names hits and unclear results; the compound was inactive in the other large screens. Shown are actives, neighbours in structure and some others; about 2.7% of the full set was active somewhere.

N#Cc1c(NC(=O)CCC(=O)O)sc2c1CCCCC2	M18AAP inhibitor 31
COc1cc(/C=C(/C#N)C(=O)Nc2ccccc2)ccc1OCc1ccc(C(=O)O)cc1	none
CC(Oc1cc2oc(=O)c3c(c2cc1Cl)CCC3)C(=O)NCCCn1ccnc1 (centres undefined)	none (no result: Wee1 stabilizer, zVAD death inh, RBBP9 inh, TNF death inh, p97 ATPase inh)
O=C(NCCN1CCOCC1)NC1(C(F)(F)F)Oc2ccccc2O1	M18AAP inhibitor 72.0
O=C(CSc1nnc(NC(=O)c2c(F)cccc2F)s1)Nc1ccc(F)cc1	Wee1 stabilizer 10
Cn1ccc(C(=O)Nc2sc3c(c2C(N)=O)CCCCC3)n1	M18AAP inhibitor 38.1 (no result: Wee1 stabilizer, zVAD death inh, RBBP9 inh, TNF death inh, p97 ATPase inh)
Cc1ccc(S(=O)(=O)NCCc2nnc(SCc3cccnc3)n2C)cc1	none (no result: Wee1 stabilizer, zVAD death inh, RBBP9 inh, TNF death inh, p97 ATPase inh)
Oc1ccc(O)c2c1C1c3ccccc3C2c2ccccc21	M18AAP inhibitor 81 (no result: Wee1 stabilizer, zVAD death inh, RBBP9 inh, TNF death inh, p97 ATPase inh)
Clc1ccc(-n2nnc(-c3cccnc3Cl)n2)cn1	none
COc1ccc(OC)c(CNC(=O)CCCc2cn(C)c3ccccc23)c1	none (no result: zVAD death inh)
CCOC(=O)N/N=C/c1cc(OC)c(O)c(OC)c1	none
Cc1ccc(CSc2nnc(CNc3ccc(F)cc3)o2)cc1	Wee1 stabilizer 9.6
COc1cc(/C=C/C(=O)Nc2nnc(CC(C)C)s2)cc(OC)c1OC	none
Cc1cccnc1NC(=S)NC(=O)c1cncc(Br)c1	none
O=C(CC1Sc2ncnn2C1=O)Nc1ccc(Cl)cc1 (centres undefined)	M18AAP inhibitor 30
COc1cc(/C=C\C(=O)NCc2ccc3c(c2)cc(C)n3C)cc(OC)c1OC	Wee1 stabilizer 15 (no result: zVAD death inh)
Cc1c(Br)c(O)c(Br)c(O)c1/C=N/n1c(-c2ccccc2)n[nH]c1=S	M18AAP inhibitor 29 (no result: Wee1 stabilizer, zVAD death inh, RBBP9 inh, TNF death inh, p97 ATPase inh)
COc1cc(C(=O)OCC(=O)NC(=O)C2CCCCC2)ccc1OC(F)F	Wee1 stabilizer 9.8
Cc1nn(-c2ccccc2)c2c1C(c1ccc(Br)s1)C(C#N)=C(N)O2 (centres undefined)	Wee1 stabilizer 9.1
CCCC12CN3CCN(CC(C3)/C1=N\NC(=O)Nc1ccccc1)C2	Wee1 stabilizer 10.0
CCCc1nc2oc3ccccc3c(=O)c2c(=O)n1-c1ccc(C)cc1	Wee1 stabilizer 10.0
CCN(CC)c1ccc(NS(=O)(=O)c2ccc3c(c2)oc(=O)n3C)c(C)c1	M18AAP inhibitor 29.3
O=C(CSc1nnc(NC(=O)Cc2ccc(F)cc2)s1)NCc1ccco1	Wee1 stabilizer 10
COc1ccc(C(=O)Nc2sc(C(=O)N(C)C)c(C)c2C#N)cc1[N+](=O)[O-]	none
Cn1c(NC(=O)/C=C/c2ccccc2)cc(=O)n(C)c1=O	Wee1 stabilizer 8.9
O=S(=O)(Nc1ncn[nH]1)c1ccc(Cl)cc1	M18AAP inhibitor 59
CCn1cc(CNC(=S)Nc2cccc3ccccc23)cn1	Wee1 stabilizer 9.3
CC(NC(=O)Cc1ccccc1)c1ccccc1 (centres undefined)	none (no result: Wee1 stabilizer, zVAD death inh, RBBP9 inh, TNF death inh, p97 ATPase inh)
CCn1c(SCC(=O)O)nc2ccccc21	none
COc1ccc(CC(=O)N2CCc3ccccc32)cc1	none
COc1cc(/C=C/C(=O)NC(C)CCc2ccccc2)cc(OC)c1OC (centres undefined)	Wee1 stabilizer 11
CCOC(=O)C(=NC(C)CC)NNc1ccc(Br)cc1 (centres undefined)	M18AAP inhibitor 30 (no result: zVAD death inh)
Cc1nn(CC(=O)Nc2nnc(C(C)C)s2)c(=O)c2ccccc12	none
COc1cc(SC)ccc1C(=O)Nc1ccc(C)cc1	none
Cc1ccc(-c2cc(C(=O)O)c3cc(Br)ccc3n2)o1	Wee1 stabilizer 9.0
O=C(O)c1ccccc1Nc1ccc([N+](=O)[O-])c2nonc12	none (no result: Wee1 stabilizer, zVAD death inh, RBBP9 inh, TNF death inh, p97 ATPase inh)
CC(OC(=O)c1ccc2c(=O)n3c(nc2c1)CCC3)C(=O)NC1CCCCC1C (centres undefined)	none (no result: Wee1 stabilizer, zVAD death inh, RBBP9 inh, TNF death inh, p97 ATPase inh)
N/C(=N\C(=S)Nc1ccccc1)c1ccccc1	none (no result: Wee1 stabilizer, zVAD death inh, RBBP9 inh, TNF death inh, p97 ATPase inh)
CCN1/C(=C/c2sc(-c3ccccc3C)c[n+]2C)Sc2ccccc21	none
O=C(Nc1ccccc1)Nc1ccc(Br)cc1F	none
CC(=O)c1c(C)[nH]c(C(=O)N2CCCCCC2)c1C	Wee1 stabilizer 8.9
O=C(CSc1nnc(-c2cccs2)n1Cc1ccccc1)NCc1ccc2c(c1)OCO2	none
O=C(CSc1nnc(-c2ccncc2)o1)Nc1nncs1	none (no result: Wee1 stabilizer, zVAD death inh, RBBP9 inh, TNF death inh, p97 ATPase inh)
CCc1ccc(N=C2NC(=O)/C(=C/c3cc(OC)c(O)c(OC)c3)S2)cc1	M18AAP inhibitor 28 (no result: Wee1 stabilizer, zVAD death inh, RBBP9 inh, TNF death inh, p97 ATPase inh)

Screening data (PubChem BioAssay)
